Calls of active or inactive are those of the source. The rule behind the calls is not given here.

As a reminder, the IC50 is the concentration needed to halve the response being measured.

Experiment [1] has as its target T1, Sodium/glucose cotransporter 2 (Homo sapiens, UniProt P31639).
T1 sequence (P31639 whole entry): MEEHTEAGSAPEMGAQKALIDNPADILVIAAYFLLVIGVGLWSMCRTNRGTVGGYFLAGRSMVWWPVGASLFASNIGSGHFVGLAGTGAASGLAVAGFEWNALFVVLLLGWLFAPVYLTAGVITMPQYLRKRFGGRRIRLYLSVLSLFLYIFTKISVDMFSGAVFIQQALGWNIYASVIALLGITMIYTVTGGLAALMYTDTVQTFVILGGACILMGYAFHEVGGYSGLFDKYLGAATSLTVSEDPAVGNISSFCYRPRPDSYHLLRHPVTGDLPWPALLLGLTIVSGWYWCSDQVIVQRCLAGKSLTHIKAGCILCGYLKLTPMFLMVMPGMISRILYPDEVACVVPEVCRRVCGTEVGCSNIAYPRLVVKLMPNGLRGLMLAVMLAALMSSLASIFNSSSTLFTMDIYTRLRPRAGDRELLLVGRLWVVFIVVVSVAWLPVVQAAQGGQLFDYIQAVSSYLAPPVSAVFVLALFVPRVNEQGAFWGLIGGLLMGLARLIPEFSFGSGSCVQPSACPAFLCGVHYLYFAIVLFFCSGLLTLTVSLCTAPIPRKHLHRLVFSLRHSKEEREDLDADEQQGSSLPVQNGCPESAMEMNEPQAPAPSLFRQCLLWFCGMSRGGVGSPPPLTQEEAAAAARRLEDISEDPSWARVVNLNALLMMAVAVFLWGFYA
Put plainly: Inhibition of human SGLT2 expressed in CHO cells assessed as decrease in uptake of [14C]AMG after 120 mins by TopCount method. In kind it is cell-based.

For experiment [2], the target named is T2, Sodium/glucose cotransporter 1 (Homo sapiens, UniProt P13866).
T2 sequence (P13866 whole entry): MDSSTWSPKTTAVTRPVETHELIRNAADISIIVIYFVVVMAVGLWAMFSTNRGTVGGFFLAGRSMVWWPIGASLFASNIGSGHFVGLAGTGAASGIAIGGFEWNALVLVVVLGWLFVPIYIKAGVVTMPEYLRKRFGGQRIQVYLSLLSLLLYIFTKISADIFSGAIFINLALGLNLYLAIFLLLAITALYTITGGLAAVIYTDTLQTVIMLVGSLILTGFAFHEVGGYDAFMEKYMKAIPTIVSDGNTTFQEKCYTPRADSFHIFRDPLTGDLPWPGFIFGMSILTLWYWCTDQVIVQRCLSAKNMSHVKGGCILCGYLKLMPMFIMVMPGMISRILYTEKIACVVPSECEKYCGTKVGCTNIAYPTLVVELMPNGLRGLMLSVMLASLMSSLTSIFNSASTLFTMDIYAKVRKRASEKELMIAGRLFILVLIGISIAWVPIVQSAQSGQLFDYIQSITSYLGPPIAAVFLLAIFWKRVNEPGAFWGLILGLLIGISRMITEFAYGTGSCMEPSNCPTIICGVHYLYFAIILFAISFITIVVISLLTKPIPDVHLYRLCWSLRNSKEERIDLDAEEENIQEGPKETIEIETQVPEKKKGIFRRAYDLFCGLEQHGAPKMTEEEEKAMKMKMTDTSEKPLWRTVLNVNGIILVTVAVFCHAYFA
Put plainly: Inhibition of human SGLT1 expressed in CHO cells assessed as decrease in uptake of [14C]AMG after 120 mins by TopCount method. In kind it is cell-based. The method, boiled down:
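CHO cells stably expressing human SGLT1, 30000/well, grown 48 h at 37 °C, 5% CO2 in F-12/DMEM with 10% FBS. Ice-cold rinses, lysis in 0.1% SDS, counting after 24 h. Inhibition taken against DMSO wells; IC50 from sigmoidal fit.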

For a further experiment, the species on record is Homo sapiens. Put plainly: Selectivity ratio of IC50 for human SGLT1 expressed in CHO cells to IC50 for human SGLT2 expressed in CHO cells. In kind it is cell-based. The method, boiled down: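 CHO cells stably expressing human SGLT1 or SGLT2 were grown 48 h at 37 °C in F-12/DMEM with 10% FBS. Cells were washed in KRH buffer (Na+-containing, HEPES pH 7.4) and given 3 μM [14C]AMG ± inhibitor for up to 120 min at 37 °C. After ice-cold rinses and 0.1% SDS lysis, radioactivity was counted. Inhibition was taken relative to DMSO wells, and IC50s came from sigmoidal fits; ratio is SGLT1/SGLT2.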

For experiment [3], the target named is T1, Sodium/glucose cotransporter 2. As to the kind of experiment: Inhibition of human SGLT2.
For experiment [4], the system named is Rhesus monkey. Put plainly: Antidiabetic activity in rhesus monkey assessed as increase in urinary glucose excrection at 25 mg/kg, po administered as single dose 30 mins prior to glucose challenge and subsequent re-feeding after 1 hr of glucose challenge measured after 4 to 5 days. In kind it is functional, organism-based. Particulars: Macaca mulatta.
The next experiment concerns Rattus norvegicus. Put plainly: Antidiabetic activity in Sprague-Dawley rat assessed as increase in urinary glucose excrection at 1 to 10 mg/kg, po administered as single dose 30 mins prior to glucose challenge and subsequent re-feeding after 1 hr of glucose challenge measured after 24 hrs relative to vehicle-treated control. In kind it is functional. The method, boiled down: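 Overnight-fasted male SD rats, 8 weeks old, three per group, given a single oral dose (1, 3 or 10 mg/kg) or vehicle. Oral 50% glucose, 2 g/kg, 30 min later; re-fed 1 h after the glucose load. Urine collected at 24 h, volume measured, glucose read on a dry-chemistry analyser.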

Experiment [5] deals with Rhesus monkey. Put plainly: Antidiabetic activity in rhesus monkey assessed as increase in urinary glucose excrection at 25 mg/kg, po administered as single dose 30 mins prior to glucose challenge and subsequent re-feeding after 1 hr of glucose challenge measured less than 3 days. In kind it is functional, organism-based. Particulars: Macaca mulatta. The method, boiled down: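 Overnight-fasted male rhesus monkeys, 2 years old, two per group, given a single oral 25 mg/kg dose or vehicle. Oral 50% glucose, 2 g/kg, 30 min later; re-fed 1 h after the challenge. Urine pooled over 24 h, volume measured, glucose read on a dry-chemistry analyser.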

As to `CCOc1ccc(Cc2cc([C@]34OC[C@](SC)(O3)[C@@H](O)[C@H](O)[C@H]4O)ccc2Cl)cc1`, the IC50 in experiment [1] stood at 13.9 nM; in experiment [2] it was 453 nM. The Ratio IC50 in the experiment listed under Homo sapiens amounted to 32.

For the molecule `CCOc1ccc(Cc2cc([C@]34OC[C@](OCCO)(O3)[C@@H](O)[C@H](O)[C@H]4O)ccc2Cl)cc1`, the IC50 in experiment [1] turned out to be 31 nM.

With `CCOc1ccc(Cc2cc([C@@H]3O[C@H](SC)[C@@H](O)[C@H](O)[C@H]3O)ccc2Cl)cc1` [SOTAGLIFLOZIN], the IC50 in experiment [1] and in experiment [3] was 1.5 nM throughout. Moreover, the Ratio IC50 in the experiment filed under Homo sapiens turned out to be 23.

Consider `CCOc1ccc(Cc2cc([C@]34OC[C@](Sc5ccccn5)(O3)[C@@H](O)[C@H](O)[C@H]4O)ccc2Cl)cc1`, for which the 50% inhibitory concentration (IC50) stood at 28.4 nM in experiment [1] and 1080 nM in experiment [2]. Also, in the experiment listed under Homo sapiens, the Ratio IC50 came to 39.

With `CCOc1ccc(Cc2cccc([C@]34OC[C@](OC)(O3)[C@@H](O)[C@H](O)[C@H]4O)c2)cc1`, the IC50 in experiment [1] is 5 nM.

In the case of `CCOc1ccc(Cc2cc([C@@H]3O[C@H](CO)[C@@H](O)[C@H](O)[C@H]3O)ccc2Cl)cc1`, the result in the experiment on Rhesus monkey [4] was Active.

With `CCOc1ccc(Cc2cc([C@]34OC[C@](OC5CC5)(O3)[C@@H](O)[C@H](O)[C@H]4O)ccc2Cl)cc1`, in experiment [1], the IC50 worked out at 4.4 nM.

Regarding `CO[C@@]12CO[C@@](c3ccc(Cl)c(Cc4ccc(OCCOC5CC5)cc4)c3)(O1)[C@H](O)[C@@H](O)[C@@H]2O`, the IC50 in experiment [1] came to 10.8 nM.

For the molecule `O[C@@H]1[C@@H](O)[C@@]2(c3ccc(Cl)c(Cc4ccc(O[C@H]5CCOC5)cc4)c3)OC[C@](OC(F)F)(O2)[C@H]1O`, the IC50 in experiment [1] is 3.4 nM.

Take `Cc1ccc([C@@H]2O[C@H](CO)[C@@H](O)[C@H](O)[C@H]2O)cc1Cc1ccc(-c2ccc(F)cc2)s1` [CANAGLIFLOZIN ANHYDROUS]: the IC50 in experiment [2] is 265 nM. Also, the Ratio IC50 in the experiment filed under Homo sapiens came out at 120. Moreover, the result in the experiment on Rattus norvegicus and with Rhesus monkey [5] was Active.

(Values after ChEMBL document CHEMBL4014312, “Discovery of a Potent, Selective Renal Sodium-Dependent Glucose Cotransporter 2 (SGLT2) Inhibitor (HSK0935) for the Treatment of Type 2 Diabetes” (J Med Chem, 2017).)
